In the library only some 5.1% were active in any assay of this set; here they are far more common.
APP 5'UTR act: APP 5'UTR luciferase reporter activation | activation, % at 2 µM | AID 1276 | SH-SY5Y APP 5'UTR luciferase reporter, luminescence; zero percent = DMSO vehicle wells | hit rate 1% among 190,000;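 active = activation above a set limit, based on mean plus 3 SD of controls, cut at about 140% in these data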
NF-kB expr up: raises NF-kB expression in human neuronal cells. NF-kB reporter expression; active compounds read high. fold change at 12.5 µM. hit rate 1.6% among 190,000. AID 1239; in the data active = fold change above about 3.3
STAT1 inh: STAT1 signaling inhibition; NIH 3T3 STAT1-luciferase reporter, IFN-gamma, luminescence; inhibition, % at 5.5 µM; hit rate 0.35% among 200,000;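 active = inhibition above a set limit, the mean inhibition across all tested compounds plus 3 SD, cut at about 34% in these data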;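 note: 0% = IFN-gamma with DMSO and 100% = IFN-gamma with 300 µM nifuroxazide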
STAT1 act: STAT1 signaling activation; activation (% of control), % at 5.5 µM; hit rate 2.6% among 200,000; NIH 3T3 STAT1-luciferase reporter, IFN-gamma, luminescence; 100% = IFN-gamma alone, no compound; AID 932;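 active = activation above the screen-wide mean activation plus 3 SD, cut at about 130% in these data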;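 note: raw ratio to IFN-gamma control signal so 100% means no change and 0% no light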
STAT3 act: activators of IL-6 induced STAT3 signaling. U3A cells, IL-6 STAT3-luciferase reporter, luminescence; 100% = signal with IL-6 EC80 alone. activation (% of control), % at 5.6 µM. hit rate 0.91% among 190,000;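 active = activation above the screen-wide mean of compound activation plus 3 SD, cut at about 130% in these data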;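 note: 0% = background luminescence of wells with medium and substrate only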
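System – human U3A cells carrying STAT3-luciferase construct · Probe or stimulus – Interleukin-6, 33 ng/mL · Schedule – compound 1 h, then IL-6 6 h at 37 °C · Signal – luminescence from STAT3-driven luciferase reporter · Evaluation – percent of IL-6-only median luminescence · Benchmarks – IL-6-only high control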
STAT3 inh-1: STAT3 signaling inhibition | inhibition, % at 5.5 µM | U3A cells, IL-6 STAT3-luciferase reporter, luminescence; host cell line lacks STAT1 | AID 862 | hit rate 0.89% among 190,000;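 active = inhibition above the mean inhibition across all screened compounds plus 3 SD, cut at about 44% in these data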;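 note: 0% = DMSO only wells and 100% = 100 µM nifuroxazide control wells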
STAT3 inh-2: STAT3 inhibition, confirmation assay | shares compounds with STAT3 inh-1 | hit rate 45% among 1,200 | U3A cells, IL-6 STAT3 luciferase reporter, luminescence; cell line lacks STAT1 | inhibition, % at 5.7 µM;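 active = inhibition above the hit cutoff computed for the primary STAT3 screen, cut at about 44% in these data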;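 note: 0% = IL-6 plus DMSO and 100% = IL-6 plus nifuroxazide control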
NFkB inh STAT3ct: NF-kappaB inhibition in STAT3 inhibitor counter-screen | hit rate 36% among 1,200 | HEK293T NF-kB luciferase reporter, TNF-alpha induced | shares compounds with STAT3 inh-1 | inhibition, % at 5.7 µM;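 active = inhibition above the mean of solvent-only control wells plus 3 SD, cutoff set per campaign, cut at about 13% in these data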;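 note: 0% = TNF-alpha with DMSO and 100% = TNF-alpha with MG high control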
STAT1 inh 2: inhibits STAT1, counter-screen to STAT3 inhibitors | AID 1317 | NIH 3T3 STAT1-luciferase reporter, IFN-gamma induced, luminescence | inhibition, % at 5.7 µM | hit rate 27% among 1,200 | shares compounds with STAT3 inh-1;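 active = inhibition above the mean plus 3 SD of solvent-only control wells, limit set per screening run, cut at about 16% in these data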;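 note: 0% = DMSO with IFN-gamma and 100% = nifuroxazide control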
Active calls of the source: *.

For CCCCn1c(=O)c(C(=O)Nc2ccccc2S(N)(=O)=O)c(O)c2ccccc21 the results were APP 5'UTR act 12, NF-kB expr up 1.5, STAT1 inh -9, STAT1 act 110, STAT3 act 110 and STAT3 inh-1 -7.
CC(=O)Nc1ccc(OC(=O)c2ccccc2N)cc1 was read as APP 5'UTR act 20, NF-kB expr up 0.9, STAT1 inh -4, STAT1 act 104, STAT3 act 92 and STAT3 inh-1 13.
For Cn1nc(-c2ccc(OCC(=O)N3CCN(Cc4ccccc4)CC3)cc2)c2ccccc2c1=O the results were APP 5'UTR act 17, NF-kB expr up 0.26, STAT1 inh 19, STAT1 act 82, STAT3 act 54, STAT3 inh-1 60*, STAT3 inh-2 49*, NFkB inh STAT3ct 20* and STAT1 inh 2 17*.
N#CCCn1cc(C(=O)Nc2ccccc2Br)c(-c2ccc([N+](=O)[O-])cc2)n1 was read as APP 5'UTR act -22, NF-kB expr up 1, STAT1 inh 6, STAT1 act 95, STAT3 act 98 and STAT3 inh-1 4.
For CNC(=O)Oc1ccc(-c2cn3cc(Cl)ccc3n2)cc1 the results were APP 5'UTR act 131, NF-kB expr up 14*, STAT1 inh 11, STAT1 act 90, STAT3 act 31, STAT3 inh-1 84*, STAT3 inh-2 68*, NFkB inh STAT3ct 21* and STAT1 inh 2 1.
CNC(=O)Oc1cccc(-c2cn3cc(Cl)ccc3n2)c1 was read as APP 5'UTR act 170*, NF-kB expr up 8.2*, STAT1 inh -20, STAT1 act 117, STAT3 act 21, STAT3 inh-1 92*, STAT3 inh-2 82*, NFkB inh STAT3ct 9 and STAT1 inh 2 -20.
`Cn1cnc([N+](=O)[O-])c1Sc1ccc([N+](=O)[O-])cc1` gave APP 5'UTR act -16, NF-kB expr up 1.7, STAT1 inh -9, STAT1 act 108, STAT3 act 100 and STAT3 inh-1 8.
`Cn1cccc1/C=C1/C(=O)NC(=O)N(Cc2ccccc2)C1=O` gave APP 5'UTR act -25, NF-kB expr up 3, STAT1 inh -7, STAT1 act 106, STAT3 act 135* and STAT3 inh-1 -38.
CCn1nc(-c2ccccc2)nc2c(=O)n(C)c(=O)nc1-2 was read as APP 5'UTR act -4, NF-kB expr up 0.98, STAT1 inh -5, STAT1 act 106, STAT3 act 52, STAT3 inh-1 62*, STAT3 inh-2 74*, NFkB inh STAT3ct 49* and STAT1 inh 2 41*.
For CCCCn1c(C)c(C(=O)O)c2cc(OC)ccc21 the results were APP 5'UTR act 14, NF-kB expr up 1.1, STAT1 inh 1, STAT1 act 99, STAT3 act 60, STAT3 inh-1 52*, STAT3 inh-2 35, NFkB inh STAT3ct -9 and STAT1 inh 2 -18.
For Nc1ccccc1C(=O)OCCOc1ccccc1 the results were APP 5'UTR act 182*, NF-kB expr up 6.7*, STAT1 inh -10, STAT1 act 109, STAT3 act 57, STAT3 inh-1 58*, STAT3 inh-2 17, NFkB inh STAT3ct -22 and STAT1 inh 2 -153.
Screening CC1CCN(C(=O)c2ccc(N3CC4CC(C3)c3cccc(=O)n3C4)c([N+](=O)[O-])c2)CC1 (centres undefined) returned APP 5'UTR act -2, NF-kB expr up 1.1, STAT1 inh 0, STAT1 act 100, STAT3 act 100 and STAT3 inh-1 -2.
`Cc1cccc(N/N=C(\C(N)=O)C2=NC(C)(C)Cc3ccccc32)c1` gave APP 5'UTR act -11, NF-kB expr up 1.3, STAT1 inh 4, STAT1 act 96, STAT3 act 99 and STAT3 inh-1 5.
For C[C@H]1CCC[C@@H](O)CCC/C=C/c2cc(O)cc(O)c2C(=O)O1 the results were APP 5'UTR act -3, NF-kB expr up 1.3, STAT1 inh -9, STAT1 act 108, STAT3 act 54, STAT3 inh-1 60*, STAT3 inh-2 48*, NFkB inh STAT3ct 9 and STAT1 inh 2 -1.
CCCCOP(=O)(CN1CCOCC1)OCCCC was read as APP 5'UTR act -1, NF-kB expr up 0.93, STAT1 inh -10, STAT1 act 109, STAT3 act 106 and STAT3 inh-1 -3.
`CN(C)C(=O)Oc1ccc(OCc2nc3ccccc3[nH]2)cc1` gave APP 5'UTR act 88, NF-kB expr up 1.7, STAT1 inh -4, STAT1 act 103, STAT3 act 54, STAT3 inh-1 58*, STAT3 inh-2 29, NFkB inh STAT3ct 5 and STAT1 inh 2 -3.
`CCOC(=O)CC(NC(=O)C(Cc1ccc(N(CCCl)CCCl)cc1)NC(C)=O)C(=O)OCC` (centres undefined) gave APP 5'UTR act -86, NF-kB expr up 2.1, STAT1 inh 1, STAT1 act 98, STAT3 act 111 and STAT3 inh-1 -11.
c1ccc2c(CCNC3CCCCC3)c[nH]c2c1 was read as APP 5'UTR act 9, NF-kB expr up 1.2, STAT1 inh 7, STAT1 act 93, STAT3 act 98 and STAT3 inh-1 5.
O=c1[nH]c(=O)n(CCC2=CCCCC2)c(O)c1C=NC1CCN(Cc2ccccc2)CC1 was read as APP 5'UTR act -4, NF-kB expr up 1.2, STAT1 inh 0, STAT1 act 100, STAT3 act 52, STAT3 inh-1 62*, STAT3 inh-2 69*, NFkB inh STAT3ct 30* and STAT1 inh 2 8.
